According to ChEMBL document CHEMBL1926614, “Substituted thiazoles V. synthesis and antitumor activity of novel thiazolo[2,3-b]quinazoline and pyrido[4,3-d]thiazolo[3,2-a]pyrimidine analogues” (2012):

Columns and labels:
Format in all cases: functional
CCRF-CEM = test: Growth inhibition of human CCRF-CEM cells at 10 uM after 48 hrs by coulter counting; settings: read-out: GI
In short: (§1)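 Single-dose primary screen across the full NCI 60-cell-line panel. Stocks were made in DMSO and diluted in PBS to a final DMSO below 1%. Cultures at 6 × 10⁴ cells/ml were run in duplicate wells alongside PBS/DMSO vehicle controls at 37 °C in humidified 5% CO₂. Data were expressed as percent growth of treated cells.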

KM12 = test: Growth inhibition of human KM12 cells at 10 uM after 48 hrs by coulter counting; settings: KM12, 48 h, read-out: GI; in short: as §1
UACC-257 = test: Growth inhibition of human UACC257 cells at 10 uM after 48 hrs by coulter counting; settings: UACC-257, 48 h, read-out: GI
In short: (§2)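 Single-dose screen in the NCI 60 human tumor cell line panel (nine subpanels). Compounds dissolved in DMSO and diluted in phosphate buffered saline, keeping final DMSO below 1%. Added in duplicate wells to cells at 6 × 10⁴ cells/ml. Controls held PBS and DMSO at matching dilutions. Incubated at 37 °C, humidified, 5% CO₂. Reported as percent growth of treated cells.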

NCI-H226 = test: Growth inhibition of human NCI-H226 cells at 10 uM after 48 hrs by coulter counting; settings: NCI-H226, 48 h, read-out: GI; in short: as §1
HCC 2998 = test: Growth inhibition of human HCC2998 cells at 10 uM after 48 hrs by coulter counting; settings: HCC 2998, 48 h, read-out: GI; in short: as §1
MCF7 = test: Growth inhibition of human MCF7 cells at 10 uM after 48 hrs by coulter counting; settings: MCF7, 48 h, read-out: GI; in short: as §1
UO-31 = test: Growth inhibition of human UO31 cells at 10 uM after 48 hrs by coulter counting; settings: UO-31, 48 h, read-out: GI; in short: as §2
K562 = test: Growth inhibition of human K562 cells at 10 uM after 48 hrs by coulter counting; settings: K562, 48 h, read-out: GI; in short: as §1
HOP-62 = test: Growth inhibition of human HOP62 cells at 10 uM after 48 hrs by coulter counting; settings: HOP-62, 48 h, read-out: GI; in short: as §1
BT-549 = test: Growth inhibition of human BT549 cells at 10 uM after 48 hrs by coulter counting; settings: BT-549, 48 h, read-out: GI; in short: as §1
NCI-H23 = test: Growth inhibition of human NCI-H23 cells at 10 uM after 48 hrs by coulter counting; settings: NCI-H23, 48 h, read-out: GI; in short: as §1
HL-60(TB) = test: Growth inhibition of human HL-60(TB) cells at 10 uM after 48 hrs by coulter counting; settings: HL-60, 48 h, read-out: GI
In short: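 Test compound was dissolved in DMSO and diluted in phosphate-buffered saline to a final DMSO level below 1%. Dilutions were plated in duplicate with cell culture at 6 × 10⁴ cells/ml. Vehicle controls held PBS and DMSO at matching dilutions. Incubation was at 37 °C, humidified, under 5% CO₂. Data were reported as percent growth of treated cells.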

MOLT-4 = test: Growth inhibition of human MOLT4 cells at 10 uM after 48 hrs by coulter counting; settings: MOLT-4, 48 h, read-out: GI; in short: as §1
RPMI-8226 = test: Growth inhibition of human RPMI8226 cells at 10 uM after 48 hrs by coulter counting; settings: RPMI-8226, 48 h, read-out: GI; in short: as §1
NCI-H460 = test: Growth inhibition of human NCI-H460 cells at 10 uM after 48 hrs by coulter counting; settings: NCI-H460, 48 h, read-out: GI; in short: as §1
NCI-H522 = test: Growth inhibition of human NCI-H522 cells at 10 uM after 48 hrs by coulter counting; settings: NCI-H522, 48 h, read-out: GI; in short: as §1
SK-MEL-5 = test: Growth inhibition of human SK-MEL-5 cells at 10 uM after 48 hrs by coulter counting; settings: SK-MEL-5, 48 h, read-out: GI; in short: as §1
[1] = Growth inhibition of human NCI-322M cells at 10 uM after 48 hrs by coulter counting; settings: read-out: GI; in short: as §1
OVCAR-4 = test: Growth inhibition of human OVCAR4 cells at 10 uM after 48 hrs by coulter counting; settings: OVCAR-4, 48 h, read-out: GI; in short: as §1
DU-145 = test: Growth inhibition of human DU145 cells at 10 uM after 48 hrs by coulter counting; settings: DU-145, 48 h, read-out: GI; in short: as §1
U-251 = test: Growth inhibition of human U251 cells at 10 uM after 48 hrs by coulter counting; settings: U-251, 48 h, read-out: GI; in short: as §2
A549 = test: Growth inhibition of human A549 cells at 10 uM after 48 hrs by coulter counting; settings: A549, 48 h, read-out: GI; in short: as §1
ACHN = test: Growth inhibition of human ACHN cells at 10 uM after 48 hrs by coulter counting; settings: read-out: GI; in short: as §1
SF-268 = test: Growth inhibition of human SF268 cells at 10 uM after 48 hrs by coulter counting; settings: SF-268, 48 h, read-out: GI; in short: as §1
A498 = test: Growth inhibition of human A498 cells at 10 uM after 48 hrs by coulter counting; settings: A498, 48 h, read-out: GI; in short: as §1
SF-295 = test: Growth inhibition of human SF295 cells at 10 uM after 48 hrs by coulter counting; settings: SF-295, 48 h, read-out: GI; in short: as §1
IGROV-1 = test: Growth inhibition of human IGROV1 cells at 10 uM after 48 hrs by coulter counting; settings: IGROV-1, 48 h, read-out: GI; in short: as §1
SF-539 = test: Growth inhibition of human SF539 cells at 10 uM after 48 hrs by coulter counting; settings: SF-539, 48 h, read-out: GI; in short: as §1
EKVX = test: Growth inhibition of human EKVX cells at 10 uM after 48 hrs by coulter counting; settings: read-out: GI; in short: as §1
MDA-MB-435 = test: Growth inhibition of human MDA-MB-435 cells at 10 uM after 48 hrs by coulter counting; settings: MDA-MB-435, 48 h, read-out: GI; in short: as §1
UACC-62 = test: Growth inhibition of human UACC62 cells at 10 uM after 48 hrs by coulter counting; settings: UACC-62, 48 h, read-out: GI; in short: as §2
M14 = test: Growth inhibition of human M14 cells at 10 uM after 48 hrs by coulter counting; settings: M14, 48 h, read-out: GI; in short: as §1
LOX IMVI = test: Growth inhibition of human LOXIMVI cells at 10 uM after 48 hrs by coulter counting; settings: read-out: GI; in short: as §1
SNB-19 = test: Growth inhibition of human SNB19 cells at 10 uM after 48 hrs by coulter counting; settings: SNB-19, 48 h, read-out: GI; in short: as §1
SK-MEL-2 = test: Growth inhibition of human SK-MEL-2 cells at 10 uM after 48 hrs by coulter counting; settings: SK-MEL-2, 48 h, read-out: GI; in short: as §1
CAKI-1 = test: Growth inhibition of human Caki1 cells at 10 uM after 48 hrs by coulter counting; settings: CAKI-1, 48 h, read-out: GI; in short: as §1
HT-29 = test: Growth inhibition of human HT-29 cells at 10 uM after 48 hrs by coulter counting; settings: HT-29, 48 h, read-out: GI; in short: as §1
NCI/ADR-RES = test: Growth inhibition of human NCI/ADR-RES cells at 10 uM after 48 hrs by coulter counting; settings: read-out: GI; in short: as §1
HCT-116 = test: Growth inhibition of human HCT116 cells at 10 uM after 48 hrs by coulter counting; settings: HCT-116, 48 h, read-out: GI; in short: as §1
T47D = test: Growth inhibition of human T47D cells at 10 uM after 48 hrs by coulter counting; settings: read-out: GI; in short: as §2
SK-MEL-28 = test: Growth inhibition of human SK-MEL-28 cells at 10 uM after 48 hrs by coulter counting; settings: SK-MEL-28, 48 h, read-out: GI; in short: as §1
SNB-75 = test: Growth inhibition of human SNB75 cells at 10 uM after 48 hrs by coulter counting; settings: SNB-75, 48 h, read-out: GI; in short: as §1

Measured: inhibition of growth at 10 µM

CC1=CSC2=NC3=C(CCC/C3=C\c3ccccc3)C(c3ccccc3)N12 (centres undefined)
11.2%: NCI-H226
13.8%: K562
13.3%: SNB-75
28.8%: UO-31
11.4%: CAKI-1
> 10%: all other assays above

C1=CN2C(=NC3=C(CCC/C3=C\c3ccccc3)C2c2ccccc2)S1 (centres undefined)
21.4%: UO-31
> 10%: all other assays above
